Ki data for 20 compounds are collected here from ChEMBL document CHEMBL1141997, “The discovery and synthesis of novel adenosine receptor (A(2A)) antagonists” (Bioorg Med Chem Lett, 2005).

A short description of this experiment: Inhibition constant against Adenosine A2a receptor. The method in brief: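 Membranes from HEK cells expressing human A2A receptor, incubated with 1 nM [3H]SCH-58261 and 10 test concentrations. Buffer: phosphate-buffered saline with 10 mM MgCl2, 0.04% methyl cellulose, adenosine deaminase and 4% DMSO. Incubation 60 min at 23 °C, then filtration and washes with cold water. Nonspecific binding defined with CGS-15943. Duplicates, each compound tested twice. IC50 from one-site fit, Ki by Cheng–Prusoff.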

One may read the Ki as the dissociation constant of the complex between target and ligand, obtained from inhibition or displacement. A higher Ki goes with weaker binding. Turning to `Cc1ccc2c(c1)-c1nc(N)nc(-c3ccc(CO)o3)c1C2`, the inhibition constant (Ki) was 2.6 nM. The compound `Cc1ccc2c(c1)-c1nc(N)nc(C3CCC(Br)O3)c1C2` (stereo not given) had a Ki of 4.2 nM.

As to `CCc1ccc2c(c1)-c1nc(N)nc(-c3ccc(Br)o3)c1C2`, the Ki came out at 2.6 nM. Then `Cc1ccc2c(c1)-c1nc(N)nc(-c3ccncc3)c1C2`, with 56.9 nM; and `COc1ccc2c(c1)-c1nc(N)nc(-c3ccc(Br)o3)c1C2`, with 1.6 nM. Consider `Nc1nc(-c2ccccc2)c2[nH]c3ccccc3c2n1`, for which the Ki was determined as 40.5 nM.

`CC(C)(C)c1ccc2c(c1)-c1nc(N)nc(-c3ccc(Br)o3)c1C2` returned a Ki of 8.1 nM. In the case of `Nc1nc(-c2ccccc2)c2oc3ccccc3c2n1` it was 9 nM; in that of `Nc1nc(-c2ccccc2)c2c(n1)-c1ccccc1CC2`, 172 nM.

`Nc1nc(-c2ccc(Br)o2)c2c(n1)-c1cc(Cl)ccc1C2` showed a Ki of 1 nM. With `Nc1nc(-c2ccc(Br)o2)c2c(n1)-c1cc(N3CCCC3)ccc1C2`, the inhibition constant Ki is 3.9 nM. Take `Cc1ccc2c(c1)-c1nc(N)nc(-c3ccccc3)c1C2`: the Ki turned out to be 11 nM. As to `CC(C)c1ccc2c(c1)-c1nc(N)nc(-c3ccc(Br)o3)c1C2`, affinity was put at a Ki of 0.8 nM. In the case of `Cc1ccc2c(c1)-c1nc(N)nc(-c3ccco3)c1C2` it was 6.7 nM; in that of `Cc1ccc2c(c1)-c1nc(N)nc(-c3ccc(C)o3)c1C2`, 7.1 nM; in that of `Cc1ccc2c(c1)-c1nc(N)nc(-c3ccc(Br)o3)c1C2`, 4.2 nM. `Nc1nc(-c2ccccc2)c2c(n1)-c1ccccc1C2O` (stereo not given) had an inhibitory constant (Ki) of 168 nM. In turn, `Nc1nc(-c2ccc(Br)o2)c2c(n1)-c1cc(-c3ccccc3)ccc1C2` returned a Ki of 10.9 nM. In the case of `Cc1ccc2c(c1)-c1nc(N)nc(-c3ccccn3)c1C2` it was 154 nM.

Compound `Nc1nc(-c2ccccc2)c2c(n1)-c1ccccc1C2=O` yielded a Ki of 1.7 nM.
